Results reported in ChEMBL document CHEMBL2434877, “Synthesis and SAR study of novel 3,3-diphenyl-1,3-dihydroindol-2-one derivatives as potent eIF2·GTP·Met-tRNAiMet ternary complex inhibitors” (Eur J Med Chem, 2013).
Activity calls are given as the source filed them. The rule behind the calls is not given here.

Assays:
Mus musculus [1] = organism: Mus musculus; assay: Inhibition of eIF2-GTP-Met-tRNAi (Met) in mouse KLN205 cells assessed as increase in CHOP mRNA expression by qRT-PCR analysis relative to DMSO-treated control; format: cell-based
Outline: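 CHOP mRNA measured by PCR in KLN-205 cells, triplicate in at least two independent runs. Transcript quantities normalized to 18S rRNA and expressed as fold over DMSO control.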

Mus musculus [2] = organism: Mus musculus; assay: Inhibition of eIF2-GTP-Met-tRNAi (Met) in mouse KLN205 cells assessed as increase in ATF-4 expression at 40 uM by dual luciferase reporter gene assay relative to control; format: cell-based
Outline: (§1)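 KLN-205 cells carry firefly luciferase fused to the ATF-4 5′UTR and renilla luciferase behind a uORF-free 5′UTR. Cells treated overnight with compound at 10, 20, 40 or 80 µM, then read with a glow-type dual luciferase kit. Firefly/renilla ratio corrected for the same ratio in DMSO wells on the same plate.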

[3] = Antiproliferative activity against human CRL2351 cells after 5 days by SRB assay; format: functional, cell-based; conditions: 120 h
Outline: (§2)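 Adherent cells plated, allowed to settle overnight, then exposed 5 days to 0.54–20 µM compound. Fixed in cold 10% TCA (4 °C, 1 h), stained with 0.4% SRB in 1% acetic acid for 1 h, dye solubilized in 10 mM Tris pH 10, A490 read. Time-zero plates used for %T/C. IC50 is the 50% growth-inhibition concentration, mean of 2 experiments each in triplicate.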

[4] = Antiproliferative activity against human CRL2813 cells after 5 days by SRB assay; format: functional, cell-based; conditions: CRL2813, 120 h; outline: as §2
[5] = Antiproliferative activity against mouse KLN205 cells after 5 days by SRB assay; format: functional, cell-based; conditions: 120 h; outline: as §2
MCF7 = assay: Antitumor activity against human MCF7 cells xenografted in mouse assessed as regression in tumor size at 140 mg/kg, sc bid for 3 weeks relative to control; format: functional; conditions: route subcutaneous
Mus musculus [6] = organism: Mus musculus; assay: Inhibition of eIF2-GTP-Met-tRNAi (Met) in mouse KLN205 cells assessed as increase in ATF-4 expression at 80 uM by dual luciferase reporter gene assay relative to control; format: cell-based; outline: as §1
Mus musculus [7] = organism: Mus musculus; assay: Inhibition of eIF2-GTP-Met-tRNAi (Met) in mouse KLN205 cells assessed as increase in ATF-4 expression at 10 to 80 uM by dual luciferase reporter gene assay; format: cell-based; outline: as §1

SMILES	fold change (FC) (Mus musculus [1])	fold change (FC) (Mus musculus [2])	IC50 [3] [µM]	IC50 [4] [µM]	IC50 [5] [µM]	Activity (MCF7) [%]	fold change (FC) (Mus musculus [6])	ATF-4 reporter expression relative to DMSO control (Mus musculus [7])
CC(C)(C)c1ccc(O)c(C2(c3ccccc3)C(=O)Nc3ccccc32)c1 (configuration not stated)	3.77	3.7	3.4	4.8	14.4	30		
CC(C)(C)c1ccc(O)c(C2(c3ccccc3)C(=O)Nc3ccc(-c4ccc(N5CCOCC5)nc4)cc32)c1 (configuration not stated)	20.8		1.8	2.5	13.3		15.6	
CC(C)(C)c1ccc(O)c(C2(c3ccc(O)cc3)C(=O)Nc3ccccc32)c1 (configuration not stated)			2	4	17.3			
CC(C)(C)c1ccc(O)c(C2(c3ccc(O)cc3)C(=O)Nc3c2ccc(F)c3F)c1 (configuration not stated)	3.09	2.9	> 20	10.7	15.3			
COc1ccc(C2(c3cc(C(C)(C)C)ccc3OCCN3CCOCC3)C(=O)Nc3ccccc32)cc1 (racemic)	7.1	6.3	2.65	2.4	4.3			
CN(C)c1ccc(C2(c3cc(C(C)(C)C)ccc3OCCN3CCOCC3)C(=O)Nc3ccccc32)cc1 (racemic)	4.15	7.15	4.7	7.5	2.2			
COc1ccc(C2(c3cc(C(C)(C)C)ccc3OCCN3CCOCC3)C(=O)Nc3ccccc32)cc1OC (racemic)			> 20	> 20	> 20			
COc1ccc(C2(c3cc(C(C)(C)C)ccc3OCCN3CCOCC3)C(=O)Nc3ccccc32)cc1F (racemic)			2.5	2.7	3.4			
COc1ccc(C2(c3cc(C(C)(C)C)ccc3OCCN3CCOCC3)C(=O)Nc3ccc(OC)cc32)cc1 (racemic)			4.5	2.9	2.75			
COC(=O)c1cccc2c1NC(=O)C2(c1ccc(OC)cc1)c1cc(C(C)(C)C)ccc1OCCN1CCOCC1 (racemic)			16.3	14.6	17			inactive
COc1ccc(C2(c3cc(C(C)(C)C)ccc3OCCN3CCOCC3)C(=O)Nc3ccc(I)cc32)cc1 (racemic)			6.1	2.6	12			
COc1ccc(C2(c3cc(C(C)(C)C)ccc3OCCN3CCOCC3)C(=O)Nc3ccc(OC(F)(F)F)cc32)cc1 (racemic)	3.49	5.11	2.9	1.9	9.3			
CN(C)c1ccc(C2(c3cc(C(C)(C)C)ccc3OCCN3CCOCC3)C(=O)Nc3c2ccc(F)c3F)cc1 (racemic)			4	11	15.7			
C#CCOc1ccc(C(C)(C)C)cc1C1(c2ccccc2)C(=O)Nc2ccccc21 (racemic)			17.5	> 20	> 20			
CC(C)(C)c1ccc(OCC(=O)O)c(C2(c3ccccc3)C(=O)Nc3ccccc32)c1 (racemic)			> 20	> 20	> 20			inactive
COc1ccc(C2(c3cc(C(C)(C)C)ccc3O)C(=O)Nc3ccccc32)cc1 (racemic)	4.09	5.6	2.65	2.75	15.7			
CN(C)c1ccc(C2(c3cc(C(C)(C)C)ccc3O)C(=O)Nc3ccccc32)cc1 (racemic)			2.3	11	10.9			
CC(C)(C)c1ccc(O)c(C2(c3ccc(CN4CCOCC4)cc3)C(=O)Nc3ccccc32)c1 (racemic)	4.68		7.3	7.8	17.3		12.4	
Cc1cc(C2(c3cc(C(C)(C)C)ccc3O)C(=O)Nc3ccccc32)ccc1Cl (racemic)			2.9	2.9	4.3			
CC(C)(C)c1ccc(O)c(C2(c3cccnc3)C(=O)Nc3ccccc32)c1 (racemic)			6.4	11.5	> 20			
CC(C)(C)c1ccc(O)c(C2(c3ccccc3)C(=O)Nc3ccc(I)cc32)c1 (racemic)	4.36	7.2	3.5	2.8	14.9			
CC(C)(C)c1ccc(O)c(C2(c3ccccc3)C(=O)Nc3ccc(OC(F)(F)F)cc32)c1 (racemic)			2.5	1	8			
CC(C)(C)c1ccc(O)c(C2(c3ccccc3)C(=O)Nc3ccc4ncsc4c32)c1 (racemic)			2.2	0.95	8			inactive
COc1ccc(C2(c3cc(C(C)(C)C)ccc3O)C(=O)Nc3c2ccc(F)c3F)cc1 (racemic)			0.95	3	12.3			inactive
COc1ccc(C2(c3cc(C(C)(C)C)ccc3O)C(=O)Nc3ccc(OC)cc32)cc1 (racemic)			2.9	11.1	14.3			inactive
COC(=O)c1cccc2c1NC(=O)C2(c1ccc(OC)cc1)c1cc(C(C)(C)C)ccc1O (racemic)			3.4	12.2	> 20			
CC(C)(C)c1ccc(OCCN2CCOCC2)c(C2(c3ccccc3)C(=O)Nc3ccccc32)c1 (racemic)			3.35	2.4	6.8			
CN(C)CCOc1ccc(C(C)(C)C)cc1C1(c2ccccc2)C(=O)Nc2ccccc21 (racemic)			1.4	2.4	1.2			
CC(C)(C)c1ccc(OCCN2CCNCC2)c(C2(c3ccccc3)C(=O)Nc3ccccc32)c1 (racemic)			0.9	12.8	1.2			inactive
